In ChEMBL document CHEMBL3576806, “Design and synthesis of novel arctigenin analogues for the amelioration of metabolic disorders” (ACS Med Chem Lett, 2015):
The source made the active and inactive calls. No cut-off for these calls is given here.

Columns and labels:
L6 [1] = experiment: Increase in glucose uptake in rat L6 cells at 24 uM pre-treated with compound for 30 mins using 2-deoxy-D-[1,2-3H]glucose and measured after 2 hrs […] by liquid scintillation counting method; assay type: functional
Summary of the method: (§1)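 L6 myotubes exposed to compound for 2 h at 1.5, 3, 6, 12 or 24 μM; 2-deoxyglucose uptake expressed as fold over untreated control; 3 μM (−)-arctigenin run alongside as positive control; mean ± SEM of 3 independent experiments.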

L6 [2] = experiment: Ratio of glucose uptake in rat L6 cells at 24 uM after 2 hrs to glucose uptake in rat L6 cells at 24 uM after 2 hrs in presence of 3 uM (-)-arctigenin; assay type: functional
Summary of the method: (§2)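 Glucose uptake in L6 myotubes after 2 h compound exposure divided by uptake with the 3 μM (−)-arctigenin positive control run in parallel.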

L6 [3] = experiment: Increase in glucose uptake in rat L6 cells at 24 uM pre-treated with compound for 30 mins using 2-deoxy-D-[1,2-3H]glucose and measured after 2 hrs by liquid scintillation counting method; assay type: functional; summary of the method: as §1
Mus musculus [4] = experiment: Antidiabetic activity in ob/ob mouse assessed as reduction in fed glucose levels at 50 mg/kg, ip bid for 12 days; assay type: functional; set-up: scale not given: the % may be the effect or the level left
Summary of the method: (§3)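 ob/ob mice given 50 mg/kg intraperitoneally or vehicle twice daily for 23 d; body weight and food intake recorded regularly, fed and fasting blood glucose measured throughout, serum triacylglycerol, cholesterol and NEFA measured at end of treatment; mean ± SEM, n = 6–8 mice, compared with vehicle group.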

[5] = Cmax in ob/ob mouse at 50 mg/kg, ip measured after 0.5 to 24 hrs; assay type: ADME, organism-based; set-up: dose 50 mg/kg, route intraperitoneal; conditions: in vivo
Mus musculus [6] = experiment: Antidiabetic activity in ob/ob mouse assessed as reduction in NEFA levels at 50 mg/kg, ip bid for 23 days; assay type: functional; set-up: scale not given: the % may be the effect or the level left; summary of the method: as §3
Mus musculus [7] = experiment: Toxicity in ob/ob mouse assessed as effect on feeding behavior at 50 mg/kg, ip bid for 23 days; assay type: organism-based; conditions: in vivo, 552 h; summary of the method: as §3
L6 [8] = experiment: Increase in glucose uptake in rat L6 cells pre-treated with compound for 30 mins using 2-deoxy-D-[1,2-3H]glucose and measured after 2 hrs in presence of 10 uM AMPK inhibitor compound-C by liquid scintillation counting method; assay type: functional, cell-based
Summary of the method: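 L6 myotube 2-deoxyglucose uptake after compound exposure, tested with and without the AMPK inhibitor compound C; mean ± SEM, n = 3 independent experiments.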

L6 [9] = experiment: Induction of fatty acid oxidation in rat L6 cells at 3 uM using [9,10-3H(N)]-palmitic acid incubated for 2 hrs; assay type: functional, cell-based
Summary of the method: (§4)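 Fatty acid oxidation measured in L6 myotubes after compound treatment, also with compound C to block AMPK; mean ± SEM, n = 3 independent experiments.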

L6 [10] = experiment: Induction of fatty acid oxidation in rat L6 cells at 6 uM using [9,10-3H(N)]-palmitic acid incubated for 2 hrs; assay type: functional, cell-based; summary of the method: as §4
Mus musculus [11] = experiment: Antidiabetic activity in ob/ob mouse assessed as effect on serum triglyceride levels at 50 mg/kg, ip bid for 23 days; assay type: functional, organism-based; summary of the method: as §3
L6 [12] = experiment: Induction of fatty acid oxidation in rat L6 cells using [9,10-3H(N)]-palmitic acid incubated for 2 hrs in presence of AMPK inhibitor compound-C; assay type: functional, cell-based; summary of the method: as §4
Mus musculus [13] = experiment: Reduction in respiratory exchange ratio in ob/ob mouse at 50 mg/kg, ip measured at 6 min intervals […] at 23 degC by indirect calorimetry; assay type: functional, organism-based
L6 [14] = experiment: Induction of depolarization of mitochondrial membrane potential in rat L6 cells incubated for 10 mins by fluorescence based assay; assay type: functional, cell-based
Summary of the method: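 L6 myotubes treated 10 min over a concentration series; mitochondrial membrane potential (Δψm) depolarization measured; mean ± SEM, n = 3 independent experiments.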

L6 [15] = experiment: Increase in glucose uptake in rat L6 cells at 6 uM pre-treated with compound for 30 mins using 2-deoxy-D-[1,2-3H]glucose and measured after 2 hrs […] by liquid scintillation counting method; assay type: functional; summary of the method: as §1
[16] = Tmax in ob/ob mouse at 50 mg/kg, ip measured after 0.5 to 24 hrs; assay type: ADME, organism-based; conditions: in vivo
Mus musculus [17] = experiment: Antidiabetic activity in ob/ob mouse assessed as reduction in body weight at 50 mg/kg, ip bid for 23 days measured on day 3; assay type: functional, organism-based; summary of the method: as §3
L6 [18] = experiment: Increase in glucose uptake in rat L6 cells at 6 uM pre-treated with compound for 30 mins using 2-deoxy-D-[1,2-3H]glucose and measured after 2 hrs by liquid scintillation counting method; assay type: functional; summary of the method: as §1
Mus musculus [19] = experiment: Antidiabetic activity in ob/ob mouse assessed as reduction in total cholesterol levels at 50 mg/kg, ip bid for 23 days; assay type: functional; set-up: scale not given: the % may be the effect or the level left; summary of the method: as §3
Mus musculus [20] = experiment: Antidiabetic activity in ob/ob mouse assessed as reduction in fasting blood glucose levels at 50 mg/kg, ip bid for 12 days; assay type: functional; set-up: scale not given: the % may be the effect or the level left; summary of the method: as §3
L6 [21] = experiment: Ratio of glucose uptake in rat L6 cells at 6 uM after 2 hrs to glucose uptake in rat L6 cells at 6 uM after 2 hrs in presence of 3 uM (-)-arctigenin; assay type: functional; summary of the method: as §2
[22] = AUC (0 to t) in ob/ob mouse at 50 mg/kg, ip measured after 0.5 to 24 hrs; assay type: ADME, organism-based; set-up: dose 50 mg/kg, time upper 24 hr, time lower 0.5 hr, route intraperitoneal; conditions: in vivo
L6 [23] = experiment: Increase in glucose uptake in rat L6 cells at 1.5 uM pre-treated with compound for 30 mins using 2-deoxy-D-[1,2-3H]glucose and measured after 2 hrs by liquid scintillation counting method; assay type: functional; summary of the method: as §1
L6 [24] = experiment: Increase in glucose uptake in rat L6 cells at 1.5 uM pre-treated with compound for 30 mins using 2-deoxy-D-[1,2-3H]glucose and measured after 2 hrs in presence of 3 uM (-)-arctigenin by liquid scintillation counting method; assay type: functional; summary of the method: as §1
L6 [25] = experiment: Ratio of glucose uptake in rat L6 cells at 1.5 uM after 2 hrs to glucose uptake in rat L6 cells at 1.5 uM after 2 hrs in presence of 3 uM (-)-arctigenin; assay type: functional; summary of the method: as §2
L6 [26] = experiment: Increase in glucose uptake in rat L6 cells at 3 uM […] using 2-deoxy-D-[1,2-3H]glucose and measured after 2 hrs […] by liquid scintillation counting method; assay type: functional; summary of the method: as §1
L6 [27] = experiment: Ratio of glucose uptake in rat L6 cells at 3 uM after 2 hrs to glucose uptake in rat L6 cells at 3 uM after 2 hrs in presence of 3 uM (-)-arctigenin; assay type: functional; summary of the method: as §2
L6 [28] = experiment: Increase in glucose uptake in rat L6 cells at 3 uM pre-treated with compound for 30 mins using 2-deoxy-D-[1,2-3H]glucose and measured after 2 hrs by liquid scintillation counting method; assay type: functional; summary of the method: as §1

With `COc1ccc(C[C@H]2COC(=O)[C@@H]2Cc2ccc(O)c(OC)c2)cc1` as the compound, how does the Activity (L6 [1]) read?
The Activity was 262.4%.

What about the Ratio (L6 [2]) of the same compound?
The Ratio was 0.896.

What about the Activity (L6 [3]) of the same compound?
The Activity was 235.1%.

What does the source list for `COc1ccc(CC2COC(=O)C2Cc2ccc(Cl)cc2)cc1OC` (racemic)?
Activity (Mus musculus [4]): 27.7%; Cmax [5]: 508 ng/mL; Activity (Mus musculus [6]): 10%; Activity (Mus musculus [7]): Non-toxic; Activity (L6 [8]): inactive; Activity (L6 [9]): Active; Activity (L6 [10]): Active; Activity (Mus musculus [11]): inactive; Activity (L6 [12]): inactive; Activity (Mus musculus [13]): Active; Activity (L6 [14]): Dose-dependent effect; Activity (L6 [15]): 185.5%; Tmax [16]: 30 min; Activity (Mus musculus [17]): Active; Activity (L6 [18]): 173.7%; Activity (Mus musculus [19]): 22.4%; Activity (Mus musculus [20]): 27.3%; Ratio (L6 [21]): 0.936; AUC(0-t) [22]: 1880 ng·h/mL

With `COc1ccc(C[C@H]2COC(=O)[C@@H]2Cc2ccccc2O)cc1OC` as the compound, how does the Activity (L6 [23]) read?
Its Activity is 137.6%.

What about the Activity (L6 [24]) of the same compound?
Its Activity is 237.6%.

And the Ratio (L6 [25])?
Its Ratio is 0.579.

Which Activity (L6 [26]) does the source give for `COc1ccc(C[C@H]2COC(=O)[C@@H]2Cc2ccccc2Cl)cc1OC` here?
Its Activity is 206.4%.

And the Ratio (L6 [27])?
The Ratio was 0.545.

What about the Activity (L6 [28]) of the same compound?
Its Activity is 112.4%.

For `COc1ccc(C[C@H]2COC(=O)[C@@H]2Cc2ccc(N)cc2)cc1OC`, which Activity (L6 [26]) is on record?
The Activity was 205.4%.

What about the Ratio (L6 [27]) of the same compound?
Its Ratio is 0.616.

What about the Activity (L6 [28]) of the same compound?
Its Activity is 126.6%.

For `COc1ccc(C[C@H]2COC(=O)[C@@H]2Cc2cccc(Cl)c2)cc1OC`, which Activity (L6 [26]) is on record?
The Activity was 212.4%.

What about the Ratio (L6 [27]) of the same compound?
Its Ratio is 0.54.

What about the Activity (L6 [28]) of the same compound?
The Activity was 114.8%.

Which Activity (L6 [23]) does the source give for `COc1ccc(C[C@H]2C(=O)OC[C@@H]2Cc2ccc(OC)c(OC)c2)cc1` here?
The Activity was 108.4%.

What about the Activity (L6 [24]) of the same compound?
The Activity was 182.1%.

What about the Ratio (L6 [25]) of the same compound?
Its Ratio is 0.595.
